Results from ChEMBL document CHEMBL4428053, “Application of a Parallel Synthetic Strategy in the Discovery of Biaryl Acyl Sulfonamides as Efficient and Selective NaV1.7 Inhibitors” (J Med Chem, 2016).
Converted amounts (≈) assume the structure as drawn. The source made the active and inactive calls. The rule behind the calls is not given here.

How the values were obtained:
[1] = target: T1, Sodium channel protein type 9 subunit alpha (Homo sapiens, UniProt Q15858); test: Inhibition of human Nav1.7 expressed in HEK293 cells incubated for 3 to 5 mins at -125 mV holding potential by electrophysiology assay; assay type: cell-based
[2] = target: Sodium channel protein type 9 subunit alpha (Rattus norvegicus, UniProt O08562); test: Inhibition of rat Nav1.7 expressed in HEK293T cells incubated for 3 to 5 mins at -125 mV holding potential by electrophysiology assay; assay type: cell-based
[3] = AUC (infinity) in Harlan rat at 1 mg/kg, iv by LC-MS/MS analysis; assay type: ADME, organism-based; set-up: dose 1 mg/kg, route intravenous, time infinity; settings: in vivo
Method in brief: (§1)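 Male fed rats. The IV dose was given in 100% DMSO. The oral dose was given in 1% Tween 80, 2% HPMC, 97% water/NaOH (pH 8.5).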

[4] = Clearance in Harlan rat at 1 mg/kg, iv by LC-MS/MS analysis; assay type: ADME, organism-based; settings: in vivo; method in brief: as §1
[5] = Half life in Harlan rat at 1 mg/kg, iv by LC-MS/MS analysis; assay type: ADME, organism-based; settings: in vivo; method in brief: as §1
[6] = Oral bioavailability in Harlan rat at 10 mg/kg by LC-MS/MS analysis; assay type: ADME, organism-based; settings: in vivo; method in brief: as §1
[7] = Plasma protein binding in Harlan rat at 1 mg/kg, iv by LC-MS/MS analysis; assay type: ADME, organism-based; settings: read-out: PPB (converted)
[8] = Free plasma concentration in naive C57BL/6 mouse assessed as effect on basic locomotor movement at 30 mg/kg, po measured after 4 hrs for 60 mins by open field test; assay type: ADME, organism-based; settings: in vivo
Method in brief: (§2)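 Naive mice were dosed orally with vehicle or test article at 30, 100 or 300 mg/kg (n = 10 per group). Total basic movement in an open-field arena was recorded after dosing, and unbound plasma concentration was reported per dose.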

Mus musculus [9] = test: In vivo inhibition of Nav1.7 in C57BL/6 mouse assessed as reduction in histamine-induced scratching bouts at 30 mg/kg, po administered 4 hrs prior to histamine challenge measured for 15 mins; assay type: functional, organism-based
Method in brief: (§3)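 Mice were dosed orally with vehicle, diphenhydramine (30 mg/kg, n = 8) or test article at 30 (n = 9), 100 (n = 10) or 300 (n = 10) mg/kg; vehicle n = 12. All groups received histamine intradermally. Total scratch bouts were counted, with unbound plasma concentration reported per dose. Statistics: one-way ANOVA with Dunnett's test versus vehicle.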

[10] = target: T1, Sodium channel protein type 9 subunit alpha; test: Inhibition of human Nav1.7 expressed in HEK293 cells assessed as reduction in peak inward current by manual whole cell patch clamp electrophysiology assay; assay type: cell-based
[11] = target: Sodium channel protein type 1 subunit alpha (Homo sapiens, UniProt P35498); test: Inhibition of human Nav1.1 expressed in HEK293 cells assessed as reduction in peak inward current by manual whole cell patch clamp electrophysiology assay; assay type: cell-based
[12] = target: Sodium channel protein type 2 subunit alpha (Homo sapiens, UniProt Q99250); test: Inhibition of human Nav1.2 expressed in CHO cells assessed as reduction in peak inward current by manual whole cell patch clamp electrophysiology assay; assay type: cell-based
[13] = target: Sodium channel protein type 3 subunit alpha (Homo sapiens, UniProt Q9NY46); test: Inhibition of human Nav1.3 expressed in CHO cells assessed as reduction in peak inward current by manual whole cell patch clamp electrophysiology assay; assay type: cell-based
[14] = target: Sodium channel protein type 4 subunit alpha (Homo sapiens, UniProt P35499); test: Inhibition of human Nav1.4 expressed in HEK293 cells assessed as reduction in peak inward current by manual whole cell patch clamp electrophysiology assay; assay type: cell-based
[15] = target: T1, Sodium channel protein type 9 subunit alpha; test: Inhibition of human Nav1.7 expressed in HEK293 cells assessed as tonic block at pulse 1 by ionworks quattro electrophysiology assay; assay type: cell-based
[16] = target: T1, Sodium channel protein type 9 subunit alpha; test: Inhibition of human Nav1.7 expressed in HEK293 cells assessed as use-dependent block at pulse 26 by ionworks quattro electrophysiology assay; assay type: cell-based
[17] = target: T1, Sodium channel protein type 9 subunit alpha; test: Inhibition of human Nav1.7 at 20% inactivated state expressed in HEK293 cells at -140 mV holding potential followed by channel inactivation by manual whole cell patch clamp electrophysiology assay; assay type: cell-based
Method in brief: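 Tested on channels about 20% inactivated.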

[18] = target: T1, Sodium channel protein type 9 subunit alpha; test: Displacement of [3H]-6,6-fused heteroaryl-sulfonamide derivative from human Nav1.7 expressed in HEK293 cell membranes preincubated for 30 mins followed by radioligand addition measured after 1 hr by scintillation counting analysis
[19] = Toxicity in naive C57BL/6 mouse assessed as effect on basic locomotor movement at 300 mg/kg, po measured after 4 hrs for 60 mins by open field test; assay type: organism-based; settings: in vivo; method in brief: as §2
[20] = Unbound plasma concentration in C57BL/6 mouse model of histamine-induced scratching at 30 mg/kg, po administered 4 hrs prior to histamine challenge; assay type: ADME, organism-based; settings: in vivo; method in brief: as §3
[21] = Unbound plasma concentration in C57BL/6 mouse model of histamine-induced scratching at 100 mg/kg, po administered 4 hrs prior to histamine challenge; assay type: ADME, organism-based; settings: in vivo; method in brief: as §3
Mus musculus [22] = test: In vivo inhibition of Nav1.7 in C57BL/6 mouse assessed as unbound plasma concentration required to reduce histamine-induced scratching bouts at 100 mg/kg, po administered 4 hrs prior to histamine challenge measured for 15 mins; assay type: functional, organism-based; method in brief: as §3
[23] = Apparent passive permeability in MDCK cells at 5 uM after 120 mins by LC/MS/MS analysis; assay type: ADME, cell-based, Canis lupus familiaris; settings: dog
[24] = Protein binding in mouse plasma at 5 uM after 45 mins by LC-MS/MS analysis; assay type: ADME, cell-free; settings: read-out: PPB (converted)
[25] = Free plasma concentration in naive C57BL/6 mouse assessed as effect on basic locomotor movement at 100 mg/kg, po measured after 4 hrs for 60 mins by open field test; assay type: ADME, organism-based; settings: in vivo; method in brief: as §2
[26] = Free plasma concentration in naive C57BL/6 mouse assessed as effect on basic locomotor movement at 300 mg/kg, po measured after 4 hrs for 60 mins by open field test; assay type: ADME, organism-based; settings: in vivo; method in brief: as §2
[27] = Unbound plasma concentration in C57BL/6 mouse model of histamine-induced scratching at 300 mg/kg, po administered 4 hrs prior to histamine challenge; assay type: ADME, organism-based; settings: in vivo; method in brief: as §3
Cytochrome P450 3A4 [28] = target: T2, Cytochrome P450 3A4 (Homo sapiens, UniProt P08684)
Cytochrome P450 2D6 [29] = target: T3, Cytochrome P450 2D6 (Homo sapiens, UniProt P10635)
Cytochrome P450 2C9 [30] = target: T4, Cytochrome P450 2C9 (Homo sapiens, UniProt P11712)
Cytochrome P450 3A4 [31] = target: T2, Cytochrome P450 3A4; remark: listed apart in the source
Cytochrome P450 2D6 [32] = target: T3, Cytochrome P450 2D6; remark: listed apart in the source
Cytochrome P450 2C9 [33] = target: T4, Cytochrome P450 2C9; remark: listed apart in the source
in vitro [34] = settings: human, liver microsomes
in vitro [35] = settings: rat, liver microsomes
physchem = settings: fasted state simulated intestinal fluid, pH 6.8
[36] = Toxicity in C57BL/6 mouse assessed as reduction in locomotor activity at 30 mg/kg, po for 4 hrs by open field test; settings: in vivo

T1 sequence (Q15858 whole entry): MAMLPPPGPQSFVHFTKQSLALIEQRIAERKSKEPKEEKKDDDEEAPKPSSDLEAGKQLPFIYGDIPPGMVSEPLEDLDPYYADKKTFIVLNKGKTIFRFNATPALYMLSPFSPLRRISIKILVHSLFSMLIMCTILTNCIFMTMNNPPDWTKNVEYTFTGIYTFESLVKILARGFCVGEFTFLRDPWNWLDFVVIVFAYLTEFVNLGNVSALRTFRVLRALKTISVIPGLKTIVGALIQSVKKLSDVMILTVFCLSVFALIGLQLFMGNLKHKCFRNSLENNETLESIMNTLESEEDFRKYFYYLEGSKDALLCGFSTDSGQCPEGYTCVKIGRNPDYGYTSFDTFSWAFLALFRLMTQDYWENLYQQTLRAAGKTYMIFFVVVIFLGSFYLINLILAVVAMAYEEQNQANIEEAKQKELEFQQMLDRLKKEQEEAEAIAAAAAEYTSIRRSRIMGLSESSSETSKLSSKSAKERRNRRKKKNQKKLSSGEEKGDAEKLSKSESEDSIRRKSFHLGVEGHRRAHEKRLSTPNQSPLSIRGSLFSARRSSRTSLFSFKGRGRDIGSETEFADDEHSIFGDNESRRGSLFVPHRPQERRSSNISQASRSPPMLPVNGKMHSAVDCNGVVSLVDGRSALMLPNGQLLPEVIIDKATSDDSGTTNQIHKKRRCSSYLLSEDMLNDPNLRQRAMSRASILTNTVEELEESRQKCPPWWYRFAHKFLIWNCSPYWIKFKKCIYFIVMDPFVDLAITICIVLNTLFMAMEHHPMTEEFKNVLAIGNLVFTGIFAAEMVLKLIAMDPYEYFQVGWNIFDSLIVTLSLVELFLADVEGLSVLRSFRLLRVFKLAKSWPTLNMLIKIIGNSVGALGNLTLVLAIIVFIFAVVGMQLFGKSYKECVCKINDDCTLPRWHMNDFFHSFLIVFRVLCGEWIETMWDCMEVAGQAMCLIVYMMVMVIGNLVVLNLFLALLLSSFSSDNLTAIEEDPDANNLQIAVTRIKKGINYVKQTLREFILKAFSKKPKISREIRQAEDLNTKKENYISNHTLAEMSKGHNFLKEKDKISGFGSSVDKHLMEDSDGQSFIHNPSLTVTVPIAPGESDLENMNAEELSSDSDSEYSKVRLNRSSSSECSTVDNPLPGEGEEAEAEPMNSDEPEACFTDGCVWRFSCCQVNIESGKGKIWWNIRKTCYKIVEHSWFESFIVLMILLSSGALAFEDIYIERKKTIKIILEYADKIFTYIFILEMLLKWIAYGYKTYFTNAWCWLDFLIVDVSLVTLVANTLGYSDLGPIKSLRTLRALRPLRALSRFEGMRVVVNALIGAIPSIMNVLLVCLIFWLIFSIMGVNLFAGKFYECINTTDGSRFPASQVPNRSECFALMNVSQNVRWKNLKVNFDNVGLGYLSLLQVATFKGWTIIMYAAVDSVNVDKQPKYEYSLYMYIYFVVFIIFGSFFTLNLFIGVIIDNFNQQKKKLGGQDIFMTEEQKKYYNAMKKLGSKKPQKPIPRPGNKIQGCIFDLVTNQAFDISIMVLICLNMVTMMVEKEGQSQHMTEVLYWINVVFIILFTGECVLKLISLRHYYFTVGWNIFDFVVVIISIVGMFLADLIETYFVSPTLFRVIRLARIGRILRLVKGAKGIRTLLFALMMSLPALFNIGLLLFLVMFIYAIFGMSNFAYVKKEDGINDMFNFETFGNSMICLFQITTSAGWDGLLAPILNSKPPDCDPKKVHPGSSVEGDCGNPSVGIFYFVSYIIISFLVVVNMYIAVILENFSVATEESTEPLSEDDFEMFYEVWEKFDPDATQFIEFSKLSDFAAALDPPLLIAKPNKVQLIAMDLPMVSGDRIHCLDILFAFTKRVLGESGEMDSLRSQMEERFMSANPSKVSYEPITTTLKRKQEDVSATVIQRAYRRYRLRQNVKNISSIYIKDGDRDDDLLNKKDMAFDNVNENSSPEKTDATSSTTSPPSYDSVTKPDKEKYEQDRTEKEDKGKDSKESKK
T4 sequence (P11712 whole entry): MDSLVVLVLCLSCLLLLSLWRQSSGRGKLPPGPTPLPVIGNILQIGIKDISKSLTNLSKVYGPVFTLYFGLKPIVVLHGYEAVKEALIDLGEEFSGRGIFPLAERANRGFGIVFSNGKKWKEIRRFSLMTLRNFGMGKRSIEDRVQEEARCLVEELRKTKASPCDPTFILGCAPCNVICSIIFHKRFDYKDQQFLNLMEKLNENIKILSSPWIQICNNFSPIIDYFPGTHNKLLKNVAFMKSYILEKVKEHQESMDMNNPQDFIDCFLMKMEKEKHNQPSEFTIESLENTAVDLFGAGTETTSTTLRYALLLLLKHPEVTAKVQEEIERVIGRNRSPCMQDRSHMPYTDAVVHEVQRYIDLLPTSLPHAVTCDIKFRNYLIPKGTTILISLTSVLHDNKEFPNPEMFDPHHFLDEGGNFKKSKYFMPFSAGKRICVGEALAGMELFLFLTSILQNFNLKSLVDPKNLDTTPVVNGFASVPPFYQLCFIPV
T3 sequence (P10635 whole entry): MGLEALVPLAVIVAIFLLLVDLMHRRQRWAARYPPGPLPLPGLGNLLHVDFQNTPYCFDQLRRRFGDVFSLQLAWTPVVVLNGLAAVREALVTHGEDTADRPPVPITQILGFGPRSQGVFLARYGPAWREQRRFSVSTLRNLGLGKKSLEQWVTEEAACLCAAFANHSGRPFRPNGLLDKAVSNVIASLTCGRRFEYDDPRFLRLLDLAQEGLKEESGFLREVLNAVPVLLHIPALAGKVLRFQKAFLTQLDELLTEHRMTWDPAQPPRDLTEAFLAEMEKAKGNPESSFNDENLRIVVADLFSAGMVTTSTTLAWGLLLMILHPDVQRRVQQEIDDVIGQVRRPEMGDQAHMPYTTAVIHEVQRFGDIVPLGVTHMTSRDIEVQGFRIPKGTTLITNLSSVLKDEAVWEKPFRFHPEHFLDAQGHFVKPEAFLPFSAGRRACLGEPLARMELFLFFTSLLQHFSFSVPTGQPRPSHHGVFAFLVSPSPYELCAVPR
T2 sequence (P08684 whole entry): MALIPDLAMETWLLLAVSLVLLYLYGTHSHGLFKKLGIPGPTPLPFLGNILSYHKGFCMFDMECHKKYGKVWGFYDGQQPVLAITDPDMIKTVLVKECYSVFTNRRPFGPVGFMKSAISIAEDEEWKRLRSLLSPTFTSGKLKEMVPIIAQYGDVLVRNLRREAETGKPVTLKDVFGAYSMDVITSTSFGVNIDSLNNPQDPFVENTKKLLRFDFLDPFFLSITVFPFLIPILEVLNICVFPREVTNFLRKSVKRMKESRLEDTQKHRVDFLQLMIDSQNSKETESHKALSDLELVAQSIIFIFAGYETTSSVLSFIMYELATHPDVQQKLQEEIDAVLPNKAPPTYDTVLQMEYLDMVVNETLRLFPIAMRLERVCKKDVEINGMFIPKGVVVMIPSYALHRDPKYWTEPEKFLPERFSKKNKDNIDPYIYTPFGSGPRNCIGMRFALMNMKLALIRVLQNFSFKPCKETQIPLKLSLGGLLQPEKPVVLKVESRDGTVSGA

SMILES: COc1cc(C(=O)NS(C)(=O)=O)c(F)cc1-c1cnc(Oc2cc(F)ccc2F)c(Cl)c1
- IC50 [1]: 69 nM
- IC50 [2]: 3.69 µM
- AUC(0-inf) [3]: 5.4 µM·h
- clearance [4]: 6.5 mL/min/kg
- half-life [5]: 110 min
- bioavailability [6]: > 100%
- fraction unbound [7]: 0.004
- Cp(f) [8]: 0.64 µM
- inhibition (Mus musculus [9]): inactive
- IC50 [10]: 51 nM
- IC50 [11]: 8.5 µM
- IC50 [12]: 9.8 µM
- IC50 [13]: 12.5 µM
- IC50 [14]: 1100 nM
- IC50 [15]: 44 nM
- IC50 [16]: 42 nM
- IC50 [17]: 51 nM
- IC50 [18]: 17 nM
- Activity [19]: Non-Toxic
- Cp(f) [20]: 0.294 µM
- Cp(f) [21]: 1.27 µM
- Activity (Mus musculus [22]): inactive
- Papp at 2 h, 5 µM [23]: 22.4 ×10⁻⁶ cm/s
- fraction unbound at 0.75 h, 5 µM [24]: 0.014
- Cp(f) [25]: 2.39 µM
- Cp(f) [26]: 3.72 µM
- Cp(f) [27]: 4.16 µM
- IC50 (Cytochrome P450 3A4 [28]): > 50 µM
- IC50 (Cytochrome P450 2D6 [29]): > 50 µM
- IC50 (Cytochrome P450 2C9 [30]): 45.3 µM
- IC50 (Cytochrome P450 3A4 [31]): > 50 µM
- IC50 (Cytochrome P450 2D6 [32]): > 50 µM
- IC50 (Cytochrome P450 2C9 [33]): 49.6 µM
- microsomal CLint at 1 µM (in vitro [34]): 27 µL/min/mg
- microsomal CLint at 1 µM (in vitro [35]): < 14 µL/min/mg
- solubility thermodynamic at 24 h (physchem): 500 µM (≈ 243 µg/mL)
- Activity [36]: Non-Toxic
